From ChEMBL document CHEMBL1140956, “Syntheses of 4-(indole-3-yl)quinazolines: a new class of epidermal growth factor receptor tyrosine kinase inhibitors” (Eur J Med Chem, 2008) come the findings set out here.

Experiment [1] addresses Epidermal growth factor receptor (Homo sapiens, UniProt P00533). The experiment is described as follows: Inhibition of human EGFR tyrosine kinase activity.
Experiment [2] addresses Receptor tyrosine-protein kinase erbB-2 (Homo sapiens) (UniProt P04626). Put plainly: Inhibition of human HER2 tyrosine kinase activity at 100 nM.
The next experiment relates to HOP-92. The experiment is described as follows: Growth inhibition of human HOP92 cells after 72 hrs by SRB assay. The class given is functional. The following applies: HOP-92, 48 h, in the assay text read “48 hrs” for “72 hrs”. The procedure, abridged:
(§1)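 NCI 60-cell-line screen. Cells were grown in RPMI 1640 with 5% fetal bovine serum, plated at 5000–40 000 cells/well by doubling time, and held 24 h at 37 °C, 5% CO2. Time-zero plates were TCA-fixed when the DMSO-solubilized drug was added at five concentrations (10-fold or ½-log dilutions). After 48 h, cells were fixed with cold TCA and stained with 0.4% SRB in 1% acetic acid. Bound dye was dissolved in 10 mM trizma base and read at 515 nm. Percentage growth was calculated relative to time-zero and control.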
For orientation: The SRB assay estimates cell density from bound dye.

The test system of another experiment is A498. The experiment is described as follows: Growth inhibition of human A498 cells after 72 hrs by SRB assay. The settings on record: A498, 48 h, in the assay text read “48 hrs” for “72 hrs”. The class given is functional. A digest of the protocol: as §1
The subject of a further experiment is NCI-H322M. Put plainly: Growth inhibition of human NCI-H322M cells after 72 hrs by SRB assay. The class given is functional. The settings on record: 48 h, in the assay text read “48 hrs” for “72 hrs”. A digest of the protocol: as §1
The subject of the next experiment is TK-10. The experiment is described as follows: Growth inhibition of human TK10 cells after 72 hrs by SRB assay. The following applies: TK-10, 48 h, in the assay text read “48 hrs” for “72 hrs”. The class given is functional. A digest of the protocol: as §1
In the next experiment the test system is ACHN. The experiment is described as follows: Growth inhibition of human ACHN cells after 72 hrs by SRB assay. The settings on record: 48 h, in the assay text read “48 hrs” for “72 hrs”. The class given is functional. The procedure, abridged:
as §1

The test system of another experiment is PC-3. Put plainly: Growth inhibition of human PC3 cells after 72 hrs by SRB assay. The class given is functional. The following applies: PC-3, 48 h, in the assay text read “48 hrs” for “72 hrs”. The procedure, abridged:
as §1

Another experiment concerns HT-29. The experiment is described as follows: Growth inhibition of human HT29 cells after 72 hrs by SRB assay. The class given is functional. The following applies: HT-29, 48 h, in the assay text read “48 hrs” for “72 hrs”. A digest of the protocol: as §1
Another experiment relates to IGROV-1. Put plainly: Growth inhibition of human IGROV1 cells after 72 hrs by SRB assay. The following applies: IGROV-1, 48 h, in the assay text read “48 hrs” for “72 hrs”. The class given is functional. The procedure, abridged: as §1
Another experiment deals with EKVX. Put plainly: Growth inhibition of human EKVX cells after 72 hrs by SRB assay. The settings on record: 48 h, in the assay text read “48 hrs” for “72 hrs”. The class given is functional. The procedure, abridged: as §1
The next experiment relates to SNB-75. The experiment is described as follows: Growth inhibition of human SNB75 cells after 72 hrs by SRB assay. The class given is functional. The settings on record: SNB-75, 48 h, in the assay text read “48 hrs” for “72 hrs”. The procedure, abridged: as §1
For another experiment, the system named is SK-OV-3. Put plainly: Growth inhibition of human SKOV3 cells after 72 hrs by SRB assay. The following applies: SK-OV-3, 48 h, in the assay text read “48 hrs” for “72 hrs”. The class given is functional. A digest of the protocol: as §1

Epidermal growth factor receptor, sequence (P00533 whole entry): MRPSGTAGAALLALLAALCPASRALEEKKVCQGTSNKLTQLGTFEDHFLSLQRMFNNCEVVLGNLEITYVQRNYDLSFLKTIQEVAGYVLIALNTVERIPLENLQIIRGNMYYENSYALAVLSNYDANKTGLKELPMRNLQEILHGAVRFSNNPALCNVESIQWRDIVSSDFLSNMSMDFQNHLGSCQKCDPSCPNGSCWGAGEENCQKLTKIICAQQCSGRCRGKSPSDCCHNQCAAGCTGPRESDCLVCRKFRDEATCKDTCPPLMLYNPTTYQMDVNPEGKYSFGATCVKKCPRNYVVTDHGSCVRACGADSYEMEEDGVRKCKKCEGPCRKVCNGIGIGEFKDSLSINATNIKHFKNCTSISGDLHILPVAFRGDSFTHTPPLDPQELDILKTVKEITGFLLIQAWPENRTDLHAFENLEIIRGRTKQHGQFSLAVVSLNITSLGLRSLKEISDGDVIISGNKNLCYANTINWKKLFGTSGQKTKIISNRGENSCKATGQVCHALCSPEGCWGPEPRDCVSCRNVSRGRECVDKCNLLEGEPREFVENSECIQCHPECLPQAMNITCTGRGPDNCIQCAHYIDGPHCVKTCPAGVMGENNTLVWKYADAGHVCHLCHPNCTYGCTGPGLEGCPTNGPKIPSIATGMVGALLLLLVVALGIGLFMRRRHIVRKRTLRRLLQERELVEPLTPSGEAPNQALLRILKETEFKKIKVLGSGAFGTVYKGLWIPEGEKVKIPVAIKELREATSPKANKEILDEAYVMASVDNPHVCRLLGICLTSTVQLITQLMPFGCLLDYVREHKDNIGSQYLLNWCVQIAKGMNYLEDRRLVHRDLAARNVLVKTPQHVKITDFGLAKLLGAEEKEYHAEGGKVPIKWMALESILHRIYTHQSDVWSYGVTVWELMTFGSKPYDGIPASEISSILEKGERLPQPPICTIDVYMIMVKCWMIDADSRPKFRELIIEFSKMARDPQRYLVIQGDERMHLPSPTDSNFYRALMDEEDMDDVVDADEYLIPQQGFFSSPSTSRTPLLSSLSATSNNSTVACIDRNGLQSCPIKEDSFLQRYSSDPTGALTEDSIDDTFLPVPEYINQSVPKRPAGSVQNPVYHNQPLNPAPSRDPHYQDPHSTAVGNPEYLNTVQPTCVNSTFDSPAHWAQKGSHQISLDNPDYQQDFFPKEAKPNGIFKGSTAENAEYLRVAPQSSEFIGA
Receptor tyrosine-protein kinase erbB-2 (Homo sapiens), sequence (P04626 whole entry): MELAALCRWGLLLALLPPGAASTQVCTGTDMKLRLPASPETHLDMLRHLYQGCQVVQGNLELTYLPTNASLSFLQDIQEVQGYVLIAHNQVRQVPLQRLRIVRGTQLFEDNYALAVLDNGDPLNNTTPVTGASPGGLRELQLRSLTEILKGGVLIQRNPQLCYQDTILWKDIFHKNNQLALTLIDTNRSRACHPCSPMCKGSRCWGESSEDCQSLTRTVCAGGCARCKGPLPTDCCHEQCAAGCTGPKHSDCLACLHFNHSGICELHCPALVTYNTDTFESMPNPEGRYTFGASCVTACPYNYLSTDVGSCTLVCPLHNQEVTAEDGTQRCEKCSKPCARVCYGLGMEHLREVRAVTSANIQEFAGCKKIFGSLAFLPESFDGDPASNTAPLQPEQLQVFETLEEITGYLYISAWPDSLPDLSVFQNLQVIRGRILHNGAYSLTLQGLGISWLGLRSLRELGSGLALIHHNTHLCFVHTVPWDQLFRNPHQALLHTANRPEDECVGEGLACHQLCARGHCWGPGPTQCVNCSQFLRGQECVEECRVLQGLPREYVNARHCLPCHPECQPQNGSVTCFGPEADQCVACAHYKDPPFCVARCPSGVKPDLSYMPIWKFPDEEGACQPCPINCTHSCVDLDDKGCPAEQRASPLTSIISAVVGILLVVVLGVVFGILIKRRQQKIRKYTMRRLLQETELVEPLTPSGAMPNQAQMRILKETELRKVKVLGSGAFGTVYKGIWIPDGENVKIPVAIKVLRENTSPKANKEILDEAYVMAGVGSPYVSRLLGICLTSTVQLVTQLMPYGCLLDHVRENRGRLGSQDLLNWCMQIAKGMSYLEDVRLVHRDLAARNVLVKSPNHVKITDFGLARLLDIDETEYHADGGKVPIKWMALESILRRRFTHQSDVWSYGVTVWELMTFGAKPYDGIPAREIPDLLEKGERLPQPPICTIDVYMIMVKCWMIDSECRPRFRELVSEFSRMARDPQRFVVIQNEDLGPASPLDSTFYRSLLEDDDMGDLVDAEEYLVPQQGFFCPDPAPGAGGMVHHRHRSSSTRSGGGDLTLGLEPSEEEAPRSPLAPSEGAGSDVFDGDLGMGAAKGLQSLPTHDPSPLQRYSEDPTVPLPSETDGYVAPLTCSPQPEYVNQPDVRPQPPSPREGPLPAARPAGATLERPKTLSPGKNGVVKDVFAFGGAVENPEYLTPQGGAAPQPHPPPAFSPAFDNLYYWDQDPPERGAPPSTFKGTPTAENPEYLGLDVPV

Broadly, the IC50 is the concentration that gives 50% inhibition. High values mean lower potency, low ones higher potency. In the case of `COCCOc1cc2ncnc(-c3c[nH]c4cc(F)c(Cl)cc34)c2cc1OCCOC`, the 50% inhibitory concentration (IC50) in experiment [1] came out at 472 nM.
Molecule `COc1cc2ncnc(-c3c[nH]c4cc(F)c(C)cc34)c2cc1OC` yielded an IC50 in [1] of 533 nM.
Same read-out and setting: next, `COc1cc2ncnc(-c3c[nH]c4ccc(Br)cc34)c2cc1OC`: 131 nM.
Broadly, the inhibition is how much of the control response was suppressed. A low value points to a response near the control. By GI50 is commonly meant the concentration giving 50% growth inhibition. High values mean less potent growth inhibition, low ones more potent growth inhibition. In the case of `COc1cc2ncnc(-c3c[nH]c4cc(F)c(Cl)cc34)c2cc1OC`, the inhibition in experiment [2] amounted to 3%. Moreover, the GI50 with HOP-92 came to 1750 nM; in the experiment on A498, 492 nM; in the experiment on NCI-H322M, 255 nM; in the experiment on TK-10, 325 nM; in the experiment with ACHN, 222 nM; in the experiment with PC-3 it was 766 nM. Moreover, the concentration for 50% growth inhibition (GI50) in the experiment on HT-29 stood at 848 nM; with IGROV-1 it was 424 nM; with EKVX, 410 nM; with SNB-75, 204 nM; in the experiment with SK-OV-3, 711 nM. The same molecule yielded an IC50 in experiment [1] of 209 nM.
In experiment [2], `COc1cc2ncnc(-c3c[nH]c4cc(F)c(Cl)cc34)c2cc1OCCCN1CCOCC1` displayed an inhibition of 19%. For the same molecule, the GI50 in the experiment with HOP-92 came out at 504 nM; in the experiment with A498 it was 2900 nM; with NCI-H322M, 38 nM; in the experiment with TK-10, 97.6 nM; with ACHN, 215 nM; with PC-3, 490 nM. Moreover, the GI50 amounted to 3700 nM in the experiment on HT-29; 108 nM in the experiment with IGROV-1; 89.7 nM in the experiment on EKVX; 49.3 nM in the experiment with SNB-75; 592 nM with SK-OV-3. In addition, the IC50 in [1] stood at 333 nM.
